Experimental data taken from PMC10839871 (Heliyon, 2024).
Where two headings read alike, the source gives them in different places. Blank lines part the entries; values can stand above or below the compound they belong to.

Assays:
[1] = ref 27 (Djouahri et al., 2015); cited from earlier work
[2] = biological target: Porcine pancreatic elastase (Sus scrofa, UniProt P00772); test: Anti-elastase activity; assay type: biochemical
How it was run: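 Porcine pancreatic elastase stock at 3.33 mg/mL in sterile water. Test sample (3–0.046 mg/mL), Tris–HCl buffer (pH 8) and enzyme pre-incubated 15 min. N-succinyl-Ala-Ala-Ala-p-nitroanilide substrate (1.6 mM solution) added, then 20 min at 37 °C. A400 read immediately. Inhibition % from blank-corrected sample versus buffer+enzyme absorbance. EGCG positive control. Run in triplicate, mean ± SD.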

[3] = Ferric reducing antioxidant power
[4] = DPPH free radical scavenging assay
Enterococcus faecalis = test: MIC / bacterial growth, broth microdilution; assay type: cell-based; conditions: standard antibiotic
How it was run: (§1)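 Ampicillin (10 to 0.078125 mg/mL) as reference in Mueller–Hinton broth microdilution. Wells inoculated with fresh overnight suspension adjusted to OD600 0.6; uninoculated and drug-free growth controls included. Incubated 18 h at 37 °C, aerobic, shaking at 150 rpm. Growth checked visually and spectrophotometrically. MIC taken as lowest concentration preventing visible growth. Triplicate.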

Pseudomonas aeruginosa = test: MIC / bacterial growth, broth microdilution; assay type: cell-based; conditions: standard antibiotic
How it was run: as §1

Staphylococcus aureus = test: MIC / bacterial growth, broth microdilution; assay type: cell-based; conditions: standard antibiotic
How it was run: as §1

Chain of Porcine pancreatic elastase (P00772 27-266): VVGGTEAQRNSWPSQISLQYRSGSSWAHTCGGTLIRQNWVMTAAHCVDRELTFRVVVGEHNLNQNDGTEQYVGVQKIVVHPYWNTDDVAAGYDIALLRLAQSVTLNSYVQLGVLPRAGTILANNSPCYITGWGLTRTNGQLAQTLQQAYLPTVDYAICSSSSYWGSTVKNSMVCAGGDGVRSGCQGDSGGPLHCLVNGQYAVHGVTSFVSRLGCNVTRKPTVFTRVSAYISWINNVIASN

ABTS IC50 (ABTS assay): 21.7 ± 0.29 µg/mL
Structure (SMILES): O=C1O[C@H]([C@@H](O)CO)C(O)=C1O [Ascorbic acid]

Elastase IC50 [2]: 92.00 ± 3.1 µg/mL
Structure (SMILES): O=C(O[C@@H]1Cc2c(O)cc(O)cc2O[C@@H]1c1cc(O)c(O)c(O)c1)c1cc(O)c(O)c(O)c1 [EGCG, epigallocatechin gallate]

DPPH IC50 [4]: 5.36 ± 0.25 µg/mL
Structure (SMILES): O=c1c(O)c(-c2ccc(O)c(O)c2)oc2cc(O)cc(O)c12 [Quercetin]
FRAP [3]: 16.60 ± 0.64 mM of FeSO4/g Extract

The remaining lines, values behind:

Structure (SMILES): COc1ccc(O)c(C(C)(C)C)c1 [BHA]
DPPH IC50 [1]: 24.73 ± 0.11 µg/mL

Structure (SMILES): Cc1cc(C(C)(C)C)c(O)c(C(C)(C)C)c1 [BHT]
DPPH IC50 [1]: 33.89 ± 0.16 µg/mL

Structure (SMILES): CC1(C)S[C@@H]2[C@H](NC(=O)[C@H](N)c3ccccc3)C(=O)N2[C@H]1C(=O)O [ampicillin]
Concentration that completely inhibited the bacterial growth (Enterococcus faecalis): 0.3125 mg/mL
Concentration that completely inhibited the bacterial growth (Pseudomonas aeruginosa): 0.3125 mg/mL
Concentration that completely inhibited the bacterial growth (Staphylococcus aureus): 0.3125 mg/mL
